Measured values reported in the EternaBench riboswitch data.

Tested on: MS2 coat protein
Test: apparent Kd, MS2 coat protein; higher = weaker binding; RNA-MaP array; FMN 200 µM where present
Outline: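 Stalled E. coli RNA polymerase transcribed each design on Illumina sequencing-chip clusters. The clusters were titrated with SNAP-549-labelled MS2 coat protein, starting at 0.7 or 1.5 nM and doubling up to 3 µM, first without ligand and then with constant ligand, in 100 mM Tris-HCl pH 7.5, 80 mM KCl, 4 mM MgCl2, BSA, DTT, yeast tRNA and Tween-20. Green signal was normalised to red-channel RNA signal and to the control-cluster median Fmax. The apparent Kd is the median of filtered binding-curve fits made for each cluster.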

[1] = designed as: OFF switch for flavin mononucleotide, no ligand
[2] = ligand present: flavin mononucleotide, designed as: OFF switch for flavin mononucleotide
[3] = designed as: ON switch for flavin mononucleotide, no ligand
[4] = ligand present: flavin mononucleotide, designed as: ON switch for flavin mononucleotide

Sequence | apparent Kd [1] | apparent Kd [2] | apparent Kd [3] | apparent Kd [4]
GGUGCAGUGUAGAAGGCAGAUCUGAUUCAGAUCUGAGGAUAUACAUGAGGAUCACCCAUGUUAUGCACCAGCACGAGAGUGCAA | 6.28 nM | 8.76 nM | – | –
GGUGCAUAUGAGAAGGCGAUCAUGAAACAUGAUCGAGGAUAUCAUGUAAACAUGAGGAUCACCCAUGUAUGGGUAAAGUGCAUC | – | – | 444 nM | 27.1 nM
GGUGCCAUGUAGAAGGCAGAUCUGAUUCAGAUCUGAGGAUAUACAUGAGGAUCACCCAUGUAAAGGCACCGCCCGAGAGUGCAA | 7.46 nM | 17.6 nM | – | –
GGUGCGUAUGUGAGGAUAUGCUGGUCCUUGGAUCGGCAGAAGGCACAUGAGGAUCACCCAUGUGGUGUCGUACU | 300 nM | 25.5 nM | – | –
GGUGCGUAUGUGAGGAUAUGCUGGUCCUUGGAUCGGCAGAAGGUACAUGAGGAUCACCCAUGUGGUGUCGUUCC | 97.5 nM | 289 nM | – | –
GGUGCGUAUGUGAGGAUAUGCUGGUCCUUGGAUCUGCAGAAGGCACAUGAGGAUCACCCAUGUGGUGUCGUACC | 356 nM | 28.5 nM | – | –
GGUGCGUAUGUGAGGAUAUGCUGGUCCUUGGCUCAGCAGAAGGCACAUGAGGAUCACCCAUGUGGUGUCGUACC | 333 nM | 21.8 nM | – | –
GGUGCGUAUGUGAGGAUAUGCUGGUCCUUGGCUCGGCAGAAGGCACAUGAGGAUCACCCAUGUGGUGUCGUACC | 278 nM | 50.9 nM | – | –
GGUGCGUUUGUGAGGAUAUGCUGGUCCUUGGUUCUGCAGAAGGCACAUGAGGAUCACCCAUGUGGUGUCGUACC | 77 nM | 162 nM | – | –
GGUGGACAUGAGGAUCACCCAUGUGAGGAUAUCGGCCGGCUAGUGGCGGCUGGCUUCUCGAGAAGGCGCAUAGU | 47.2 nM | 62.9 nM | – | –
GGUGGACAUGAGGAUCACCCAUGUGAGGAUAUCGGCUAUCUUGUCGCUGUCGGUUGCUCGAGAAGGCACAUUGU | 78.8 nM | 128 nM | – | –
GGUGGCGCCUAGAAGGCCGGCCAAGAAGGAGCCGGAGGAUAUAGGCCUACAUGAGGAUCACCCAUGUGGCUUAGUCAUAUGGUU | 22.4 nM | 120 nM | – | –
GGUGGGAGGUAGACUGGACGGGCAACAUGAGGAUCACCCAUGUAGGAUAUCGUGUGUGUCAACGACGAGAAGGGCGUAGGCGGA | 20.3 nM | 17.1 nM | – | –
GGUGGUUGAGGAUAUACGAACAUGUCGCCAGAUGUCAUGGUACAUGAGGAUCACCCAUGUAGAAGGUGGUUGUC | 357 nM | 576 nM | – | –
GGUGUAUAUGAGAAGGCGAUCAUGAAACAUGAUCGAGGAUAUCAUGUAAACAUGAGGAUCACCCAUGUAUGGGAAUAUUGCACC | – | – | 133 nM | 15 nM
GGUGUGUCAGGAUAUCAACACACGGCAGCAGCGUUAUGCGUUGAGAAGGGACAUGAGGAUCACCCAUGUGACGG | 46 nM | 70.9 nM | – | –
GGUUACAAGUAAGGAUAUGUAUAUGAAACAUAUACAGAAGGUACAUGAGGAUCACCCAUGUUCUUGCAAAGCGAAUAUGUAACC | 15.1 nM | 18.6 nM | – | –
GGUUAUUGCAAGGAUAUGCUUUUUUGUGAAAUUGCAGAAGGUGCAACAUGAGGAUCACCCAUGUUGGAUGGGUU | 104 nM | 131 nM | – | –
GGUUCGAAAGUGAGGAUAUGCUGGUCCUUGGAUCAGCAGAAGGCACAUGAGGAUCACCCAUGUCCAAGCGGACC | 59 nM | 398 nM | – | –

Sequence | apparent Kd [1] | apparent Kd [2] | apparent Kd [3] | apparent Kd [4]
GGUUGACAAAGUCAACCUAUUCGAACAUGAGGAUCACCCAUGUAGGAUAUGCUACUCAAAGAGUAGCAGAAGGACAUGUGCCUU | 32.7 nM | 172 nM | – | –
GGUUGGCGAGGAUAUACAUGAGGAUCACCCAUGUGAGAGAUACUAGUGAGGUCGAUUGGUAGAAGGCGCUGACA | 108 nM | 58.6 nM | – | –
GGUUGGCGAGGAUAUACAUGAGGAUCACCCAUGUGGUCCUGUGGCUGAUCUUGCCUAUGUAGAAGGCGCAAAUC | 35.7 nM | 280 nM | – | –
GGUUUGCGGCAGGAUAUCCAUCCGCGGUGUGGUGGAGAAGGGCUGACAUGAGGAUCACCCAUGUGCGUCCUGGG | 33.8 nM | 71.7 nM | – | –
GUAAACCUAGGAUAUACAUGAGGAUCACCCAUGUAUUGAUCGUGCGGCUGUUCCGGAGGUAGAAGGAGGAACCU | 20.7 nM | 34.2 nM | – | –
GUAAAGUGAGGAUAUGGUAAAUUAAUUAUUAAUUAAUUAAUCCAGAAGGCACAUGAGGAUCACCCAUGUAAUUG | – | 39.1 nM | – | –
GUAAAGUGAGGAUAUGGUAAUUUAAUUAUUAAUUAAUUAAUCCAGAAGGCACAUGAGGAUCACCCAUGUAAAGG | 39.6 nM | 74.6 nM | – | –
GUAAAUCAUGUAGGAUAUGCAUGGCGAAGCUACGCAGAAGGACAUGAGGAUCACCCAUGUUAUAGCUACCCGUUACGGUGGCAA | 100 nM | 236 nM | – | –
GUAACGCUUGACAUGAGGAUCACCCAUGUUAGAUUGUUAUGUCAGGAUAUAGUCUAGAAACUAGACUAGAAGGGAUAUGUUGCU | – | – | 59.3 nM | 29 nM
GUAAUUAAGAGAGGAUAUUGACAUGAGGAUCACCCAUGUAUUUGGGAGUGUUCACUGAAUUCUUACGAGAAGGCUUUUAAAUAC | 329 nM | 285 nM | – | –
GUACAACAUGAGGAUCACCCAUGUAUAUAUAUACGAGGAUAUGCAUGUACGAAAGUAUAUGCAGAAGGCGUUGUAC | – | – | 127 nM | 30.2 nM
GUACAUGAGCAGAAGGGCAAUUAAUUAAAUUUUUAUGUUUAUCAGAUAUGCAGGAUAUGUUAAACAUGAGGAUCACCCAUGUAC | – | – | 129 nM | 65.8 nM
GUACCUUAUGAGAAGGCGAUCAUGAAACAUGAUCGAGGAUAUCAUGAAAACAUGAGGAUCACCCAUGUAUGGGUAUUAUGGUAC | – | – | 49.6 nM | 17.7 nM
GUAGAGUAAGGAUAUACAGAAUAGGAUAGAAUGGUUAGAAUGUAGAAGGUACAUGAGGAUCACCCAUGUAAUGU | 19.7 nM | 18.4 nM | – | –
GUAGAGUAAGGAUAUCAAGAAUAGGAUAGAAUGGUUAGAAUUGAGAAGGUACAUGAGGAUCACCCAUGUAAUGU | 20.9 nM | 21 nM | – | –
GUAGCAUACCAAGGAUAUUCAGGGCUUGGAUAGACAUGAGGAUCACCCAUGUGGCGAAAGUCUAGGGAGAAGGUGGUAUGCUAC | – | – | 16 nM | 13.8 nM
GUAGCAUACCGAGGAUAUCUAUAUAAUAAACAAACAUGAGGAUCACCCAUGUGGCGAAAGCCAAGGGAGAAGGCGGAAUGCUAC | – | – | 35.6 nM | 22.1 nM
GUAGCAUACCGAGGAUAUUCAGAUAAUAAAUAAACAUGAGGAUCACCCAUGUGGCGAAAGCCUAGGGAGAAGGCGGAAUGCUAC | – | – | 77 nM | 20.6 nM
GUAGCAUACCGAGGAUAUUCAUACAAUAAAUAGACAUGAGGAUCACCCAUGUGGCGAAAGCCUUGGGAGAAGGCGGAAUGCUAC | – | – | 451 nM | 37.6 nM

Sequence | apparent Kd [1] | apparent Kd [2] | apparent Kd [3] | apparent Kd [4]
GUAGCAUACCGAGGAUAUUCAUACCGGAAACGGACAUGAGGAUCACCCAUGUUACGAAAGUAUUGGGAGAAGGCGGAAUGCUAC | – | – | 135 nM | 22.6 nM
GUAGCAUACCGAGGAUAUUCAUACCGGAAACGGACAUGAGGAUCACCCAUGUUUAGAAAUAAUUGGGAGAAGGCGGAAUGCUAC | – | – | 232 nM | 44.7 nM
GUAGCAUACCGAGGAUAUUCAUAUUACAUGAGGAUCACCCAUGUUAUAGGUCGAUUACGACCUUGGGAGAAGGCGGAAUGCUAC | – | – | 30.9 nM | 13.2 nM
GUAGCAUACCGAGGAUAUUCAUGGAAUAAAUAAACAUGAGGAUCACCCAUGUGGCGAAAGCCUAGGGAGAAGGCGGAAUGCUAC | – | – | 269 nM | 446 nM
GUAGCAUACGGAGGAUAUUCAUUAAAACAUGAGGAUCACCCAUGUAAAUUGGGAGAAGGCCGUAUGCUACAAGAGCGAAAGCUC | – | – | 18.3 nM | 5.48 nM
GUAGCAUGCCAAGGAUAUUCAUAUAGUAGGCAAACAUGAGGAUCACCCAUGUAAUGAGAGCAGUGGGAGAAGGUGGGAUGCUAC | – | – | 51.5 nM | 31.9 nM
GUAGCAUUCUGAGGAUAUGGGUUCCGGAAACGGACAUGAGGAUCACCCAUGUGGCGAAAGCCAUACUAGAAGGCAGUAUGCUAC | – | – | 77.9 nM | 7.46 nM
GUAGCGUAUGUAGGAUAUCGGUCAGUUUCUGAUCGAGAAGGACAUGAGGAUCACCCAUGUAAAUUACCGACUUUGUCGGGCUGC | 8.06 nM | 12.4 nM | – | –
GUAGCUACUAUUAUACAUGAGGAUCACCCAUGUUACAUGUGUAAGGAUAUUGAAGUUAUUAUUAUCAAGAAGGUACUAUGCUAC | – | – | 16.2 nM | 9.54 nM
GUAGCUAGUACAGGAUAUUAGUGUGUGUAAUAUUGAGAAGGGUACAUGAGGAUCACCCAUGUGAUCAAUCACUGUUAAGGUUGC | 80.4 nM | 64 nM | – | –
GUAGCUAUCGGAGGAUAUUCAUAAAACAUGAGGAUCACCCAUGUUAAAUUGGGAGAAGGCCGAUAGCUACAAGAGCGAAAGCUC | – | – | 5.85 nM | 4.76 nM
GUAGCUAUCGGAGGAUAUUCAUACGGGAAACGGACAUGAGGAUCACCCAUGUGGCGAAAGCCUUGGGAGAAGGCCGAUAGCUAC | – | – | 37.4 nM | 8.89 nM
GUAGCUAUCGGAGGAUAUUCAUAGCCGAAAGGCACAUGAGGAUCACCCAUGUGGCGAAAGCCUUGGGAGAAGGCCGAUAGCUAC | – | – | 270 nM | 18.7 nM
GUAGUACAUGAGGAUCACCCAUGUGUGGGCGCAUGAGGAUAUGUCCGUACCUGGCGUACGAUAGAAGGCAUGGUGC | – | – | 52.8 nM | 29.3 nM
GUAGUUAGUAGAGGAUAUUAAUAUGUGUAAUAUUGAGAAGGUUACAUGAGGAUCACCCAUGUGAUCAAUCACUGUUAAGGUUGC | 6.97 nM | 7.06 nM | – | –
GUAUAUAUAUAAGGAUAUAAGUCUAGGACAUGAGGAUCACCCAUGUGUGUCUUAGAAGGUAUAUAUGUAAUACUGUUACAGUAA | – | – | 64.8 nM | 14.2 nM
GUAUCAUACCAAGGAUAUUUAGGACUUGUGUAGACAUGAGGAUCACCCAUGUGGCGUUAGUCACGGGAGAAGGUGGUAUGAUAC | – | – | 78.5 nM | 18.8 nM
GUAUCGUGAGGAUAUCAUGAUUGACUUAAUUUAUGUCAGCGUGAGAAGGCACAUGAGGAUCACCCAUGUGAUUA | 22.8 nM | 54.8 nM | – | –
